Reference: ChEMBL document CHEMBL3580554, “Design, synthesis, and anticonvulsant activity of new hybrid compounds derived from 2-(2,5-dioxopyrrolidin-1-yl)propanamides and 2-(2,5-dioxopyrrolidin-1-yl)butanamides” (J Med Chem, 2015)
The source made the active and inactive calls. The calls are words filed in the database; no cut-off is given here.

Columns and labels:
Mus musculus [1] = assay: Anticonvulsant activity in ip dosed Swiss mouse assessed as protection against seizures measured at 0.25 hrs of time to peak effect by maximal electroshock test; format: functional
In short: (§1)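 Median effective doses (ED50, mg/kg) were determined i.p. in mice at the time of peak effect in the MES, sc PTZ or 6 Hz tests. Only compounds giving at least 50% protection at 100 mg/kg in that test were taken forward.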

[2] = Toxicity in ip dosed Swiss mouse assessed as induction of motor performance impairment measured within 60 seconds measured at 0.5 hrs of time to peak effect by Chimney test; format: organism-based; conditions: in vivo
In short: (§2)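 Neurotoxicity was measured i.p. in mice by the chimney test for motor impairment. It was given as the median neurotoxic dose (TD50, mg/kg) at the time of peak effect.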

Mus musculus [3] = assay: Anticonvulsant activity in Swiss mouse assessed as protection against seizures at 100 mg/kg, ip dosed 2 hrs before initiation of maximal electroconvulsions by maximal electroshock test; format: functional
In short: (§3)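 Mice were dosed i.p. at a fixed 300 or 100 mg/kg (6 Hz: 100 mg/kg only). Protection was then scored against MES, sc PTZ or 6 Hz seizures at pretreatment times of 0.25, 0.5, 1 and 2 h. Groups were four mice, scored as number protected / number tested. This also gives the time course and time of peak effect.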

Mus musculus [4] = assay: Anticonvulsant activity in Swiss mouse assessed as protection against seizures at 300 mg/kg, ip dosed 0.25 hrs before initiation of maximal electroconvulsions by maximal electroshock test; format: functional; in short: as §3
Mus musculus [5] = assay: Anticonvulsant activity in Swiss mouse assessed as protection against seizures at 300 mg/kg, ip dosed 0.5 hrs before pentylenetetrazole challenge by subcutaneous pentylenetetrazole seizure test; format: functional; in short: as §3
Mus musculus [6] = assay: Anticonvulsant activity in Swiss mouse assessed as protection against seizures at 300 mg/kg, ip dosed 1 hr before pentylenetetrazole challenge by subcutaneous pentylenetetrazole seizure test; format: functional; in short: as §3
Mus musculus [7] = assay: Anticonvulsant activity in Swiss mouse assessed as protection against seizures at 100 mg/kg, ip dosed 1 hr before pentylenetetrazole challenge by subcutaneous pentylenetetrazole seizure test; format: functional; in short: as §3
Mus musculus [8] = assay: Anticonvulsant activity in ip dosed Swiss mouse assessed as protection against seizures measured at 0.5 hrs of time to peak effect by subcutaneous pentylenetetrazole seizure test; format: functional; in short: as §1
Rattus norvegicus [9] = species on record: Rattus norvegicus; assay: Inhibition of [3H]BTX binding to sodium channel site 2 in rat cerebral cortex synaptosomes at 1 uM incubated for 60 mins by scintillation counting based radioligand displacement assay; format: subcellular
In short: (§4)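 Synaptoneurosomal preparations from rat cerebral cortex were used. The read-out was inhibition of specific [3H]BTX binding to the voltage-sensitive sodium channel (site 2), expressed as % inhibition of control specific binding. Compounds were tested at 1, 10, 100 and 500 μM. Inhibition above 50% was taken as significant.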

Mus musculus [10] = assay: Anticonvulsant activity in Swiss mouse assessed as protection against seizures at 300 mg/kg, ip dosed 0.5 hrs before initiation of maximal electroconvulsions by maximal electroshock test; format: functional; in short: as §3
Mus musculus [11] = assay: Anticonvulsant activity in Swiss mouse assessed as protection against seizures at 300 mg/kg, ip dosed 2 hrs before initiation of maximal electroconvulsions by maximal electroshock test; format: functional; in short: as §3
Mus musculus [12] = species on record: Mus musculus; assay: Protective index, ratio of neurotoxic TD50 in Swiss mouse by Chimney test to anticonvulsant ED50 in Swiss mouse measured at 0.25 hrs of time to peak effect by 6 Hz test by 6 Hz psychomotor seizure test; format: functional
In short: (§5)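 Protective index was calculated as TD50 (chimney test, mouse, i.p.) divided by ED50 from the matching MES, sc PTZ or 6 Hz test, both taken at the time of peak effect.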

Rattus norvegicus [13] = species on record: Rattus norvegicus; assay: Inhibition of [3H]BTX binding to sodium channel site 2 in rat cerebral cortex synaptosomes at 10 uM incubated for 60 mins by scintillation counting based radioligand displacement assay; format: subcellular; in short: as §4
Mus musculus [14] = assay: Anticonvulsant activity in Swiss mouse assessed as protection against seizures at 300 mg/kg, ip dosed 2 hrs before pentylenetetrazole challenge by subcutaneous pentylenetetrazole seizure test; format: functional; in short: as §3
Mus musculus [15] = species on record: Mus musculus; assay: Protective index, ratio of neurotoxic TD50 in Swiss mouse by Chimney test to anticonvulsant ED50 in Swiss mouse measured at 0.25 hrs of time to peak effect by maximal electroshock test; in short: as §5
Mus musculus [16] = species on record: Mus musculus; assay: Protective index, ratio of neurotoxic TD50 in Swiss mouse by Chimney test to anticonvulsant ED50 in Swiss mouse measured at 0.5 hrs of time to peak effect by maximal electroshock test; in short: as §5
Rattus norvegicus [17] = species on record: Rattus norvegicus; assay: Inhibition of [3H]BTX binding to sodium channel site 2 in rat cerebral cortex synaptosomes at 500 uM incubated for 60 mins by scintillation counting based radioligand displacement assay; format: subcellular; in short: as §4
Mus musculus [18] = assay: Anticonvulsant activity in Swiss mouse model of 6 Hz psychomotor seizure mode assessed as protection against seizures at 100 mg/kg, ip dosed 0.25 hrs before 6 Hz electrical stimulation by 6 Hz test; format: functional; in short: as §3
Mus musculus [19] = assay: Anticonvulsant activity in Swiss mouse assessed as protection against seizures at 100 mg/kg, ip dosed 1 hr before initiation of maximal electroconvulsions by maximal electroshock test; format: functional; in short: as §3
Mus musculus [20] = assay: Protective index, ratio of neurotoxic TD50 in Swiss mouse by Chimney test to anticonvulsant ED50 in Swiss mouse measured at 0.25 hrs of time to peak effect by subcutaneous pentylenetetrazole seizure test; format: functional; in short: as §5
Mus musculus [21] = assay: Anticonvulsant activity in Swiss mouse model of 6 Hz psychomotor seizure mode assessed as protection against seizures at 100 mg/kg, ip dosed 1 hr before 6 Hz electrical stimulation by 6 Hz test; format: functional; in short: as §3
Mus musculus [22] = assay: Anticonvulsant activity in Swiss mouse model of 6 Hz psychomotor seizure mode assessed as protection against seizures at 100 mg/kg, ip dosed 2 hrs before 6 Hz electrical stimulation by 6 Hz test; format: functional; in short: as §3
Mus musculus [23] = assay: Anticonvulsant activity in Swiss mouse model of 6 Hz psychomotor seizure mode assessed as protection against seizures at 100 mg/kg, ip dosed 0.5 hrs before 6 Hz electrical stimulation by 6 Hz test; format: functional; in short: as §3
Mus musculus [24] = assay: Anticonvulsant activity in Swiss mouse assessed as protection against seizures at 100 mg/kg, ip dosed 0.5 hrs before pentylenetetrazole challenge by subcutaneous pentylenetetrazole seizure test; format: functional; in short: as §3
Mus musculus [25] = assay: Protective index, ratio of neurotoxic TD50 in Swiss mouse by Chimney test to anticonvulsant ED50 in Swiss mouse measured at 0.5 hrs of time to peak effect by subcutaneous pentylenetetrazole seizure test; format: functional; in short: as §5
Mus musculus [26] = assay: Anticonvulsant activity in Swiss mouse assessed as protection against seizures at 300 mg/kg, ip dosed 1 hr before initiation of maximal electroconvulsions by maximal electroshock test; format: functional; in short: as §3
Mus musculus [27] = assay: Anticonvulsant activity in ip dosed Swiss mouse assessed as protection against seizures measured at 0.5 hrs of time to peak effect by maximal electroshock test; format: functional; in short: as §1
[28] = Toxicity in ip dosed Swiss mouse assessed as induction of motor performance impairment measured within 60 seconds measured at 0.25 hrs of time to peak effect by Chimney test; format: organism-based; conditions: in vivo; in short: as §2
Mus musculus [29] = assay: Anticonvulsant activity in Swiss mouse assessed as protection against seizures at 100 mg/kg, ip dosed 0.25 hrs before initiation of maximal electroconvulsions by maximal electroshock test; format: functional; in short: as §3
Mus musculus [30] = assay: Anticonvulsant activity in ip dosed Swiss mouse assessed as protection against seizures measured at 0.25 hrs of time to peak effect by 6 Hz test by 6 Hz psychomotor seizure test; format: functional; in short: as §1
Mus musculus [31] = assay: Anticonvulsant activity in Swiss mouse assessed as protection against seizures at 100 mg/kg, ip dosed 0.25 hrs before pentylenetetrazole challenge by subcutaneous pentylenetetrazole seizure test; format: functional; in short: as §3
Mus musculus [32] = assay: Anticonvulsant activity in Swiss mouse assessed as protection against seizures at 100 mg/kg, ip dosed 2 hrs before pentylenetetrazole challenge by subcutaneous pentylenetetrazole seizure test; format: functional; in short: as §3
Mus musculus [33] = assay: Anticonvulsant activity in ip dosed Swiss mouse assessed as protection against seizures measured at 0.25 hrs of time to peak effect by subcutaneous pentylenetetrazole seizure test; format: functional; in short: as §1
Mus musculus [34] = species on record: Mus musculus; assay: Protective index, ratio of neurotoxic TD50 in Swiss mouse by Chimney test to anticonvulsant ED50 in Swiss mouse measured at 0.5 hrs of time to peak effect by 6 Hz test by 6 Hz psychomotor seizure test; format: functional; in short: as §5
Rattus norvegicus [35] = species on record: Rattus norvegicus; assay: Inhibition of [3H]BTX binding to sodium channel site 2 in rat cerebral cortex synaptosomes at 100 uM incubated for 60 mins by scintillation counting based radioligand displacement assay; format: subcellular; in short: as §4
Mus musculus [36] = assay: Anticonvulsant activity in Swiss mouse assessed as protection against seizures at 100 mg/kg, ip dosed 0.5 hrs before initiation of maximal electroconvulsions by maximal electroshock test; format: functional; in short: as §3
Mus musculus [37] = assay: Anticonvulsant activity in Swiss mouse assessed as protection against seizures at 300 mg/kg, ip dosed 0.25 hrs before pentylenetetrazole challenge by subcutaneous pentylenetetrazole seizure test; format: functional; in short: as §3
Mus musculus [38] = assay: Anticonvulsant activity in ip dosed Swiss mouse assessed as protection against seizures measured at 0.5 hrs of time to peak effect by 6 Hz test by 6 Hz psychomotor seizure test; format: functional; in short: as §1
Rattus norvegicus [39] = species on record: Rattus norvegicus; assay: Inhibition of [125I]omega-conotoxin GVIA binding to N-type calcium channel in rat cerebral cortex synaptosomes at 200 uM incubated for 30 mins by scintillation counting based radioligand displacement assay; format: subcellular
Rattus norvegicus [40] = species on record: Rattus norvegicus; assay: Inhibition of [125I]omega-conotoxin GVIA binding to N-type calcium channel in rat cerebral cortex synaptosomes at 100 uM incubated for 30 mins by scintillation counting based radioligand displacement assay; format: subcellular

Row | Structure (SMILES) | ED50 (Mus musculus [1]) [mg/kg] | TD50 at 0.5 h [2] [mg/kg] | Activity (Mus musculus [3]) [%] | Activity (Mus musculus [4]) [%] | Activity (Mus musculus [5]) [%] | Activity (Mus musculus [6]) [%] | Activity (Mus musculus [7]) [%] | ED50 (Mus musculus [8]) [mg/kg] | inhibition (Rattus norvegicus [9]) [%] | Activity (Mus musculus [10]) [%] | Activity (Mus musculus [11]) [%] | Ratio TD50/ED50 (Mus musculus [12]) | inhibition (Rattus norvegicus [13]) [%] | Activity (Mus musculus [14]) [%] | Ratio TD50/ED50 (Mus musculus [15]) | Ratio TD50/ED50 (Mus musculus [16]) | inhibition (Rattus norvegicus [17]) [%] | Activity (Mus musculus [18]) [%] | Activity (Mus musculus [19]) [%] | Activity (Mus musculus [21]) [%] | also measured
1 | CCC(C(=O)N1CCN(c2cccc(C(F)(F)F)c2)CC1)N1C(=O)CCC1=O (racemic) | 58.9 | 173 | 0 | 75 | 75 | 75 | 25 | 78.6 | 8.4 | 50 | 50 | 10 | 9.5 | 75 | 3.38 | 1.88 | 69.5 | 100 | 0 | 75 | Ratio TD50/ED50 (Mus musculus [20]): 2.39; Activity (Mus musculus [22]): 50%; Activity (Mus musculus [23]): 100%; Activity (Mus musculus [24]): 75%; Ratio TD50/ED50 (Mus musculus [25]): 2.19; Activity (Mus musculus [26]): 100%; ED50 (Mus musculus [27]): 91.7 mg/kg; TD50 at 0.25 h [28]: 199 mg/kg; Activity (Mus musculus [29]): 75%; ED50 (Mus musculus [30]): 19.9 mg/kg; Activity (Mus musculus [31]): 50%; Activity (Mus musculus [32]): 25%; ED50 (Mus musculus [33]): 83.2 mg/kg; Ratio TD50/ED50 (Mus musculus [34]): 4.08; inhibition (Rattus norvegicus [35]): 8.8%; Activity (Mus musculus [36]): 50%; Activity (Mus musculus [37]): 100%; ED50 (Mus musculus [38]): 42.3 mg/kg
2 | COCC(C(=O)N1CCN(c2cccc(C(F)(F)F)c2)CC1)N1C(=O)CCC1=O (racemic) | 58.1 | 197 | 0 | 25 | 100 | 75 | 50 | > 120 | 5.7 | 50 | 100 | 3.52 | 14.6 | 75 | 3.49 | 2.32 | 77.6 | 100 | 50 | 75 | inhibition (Rattus norvegicus [39]): 3.2%; Activity (Mus musculus [22]): 25%; Activity (Mus musculus [23]): 100%; Activity (Mus musculus [24]): 50%; Activity (Mus musculus [26]): 100%; inhibition (Rattus norvegicus [40]): inactive; ED50 (Mus musculus [27]): 85.1 mg/kg; TD50 at 0.25 h [28]: 203 mg/kg; Activity (Mus musculus [29]): 100%; ED50 (Mus musculus [30]): 57.6 mg/kg; Activity (Mus musculus [31]): 50%; Activity (Mus musculus [32]): 50%; ED50 (Mus musculus [33]): > 120 mg/kg; Ratio TD50/ED50 (Mus musculus [34]): 2.64; inhibition (Rattus norvegicus [35]): 38.7%; Activity (Mus musculus [36]): 75%; Activity (Mus musculus [37]): 100%; ED50 (Mus musculus [38]): > 120 mg/kg
